MBD2 inh – inhibitors of human MBD2 binding to methylated oligonucleotide | TR-FRET | inhibition, % at 4.4 µM | 370,000 compounds, 0.31% hits; in the data active = inhibition above about 13%
UHRF1 MBD2 ctr – UHRF1 methyl-DNA binding inhibition | UHRF1 binding to methylated oligo, TR-FRET | inhibition, % at 4.4 µM | 370,000 compounds, 0.75% hits | AID 687016; in the data active = inhibition above about 21%;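 also: UHRF1 SRA domain binding a hemimethylated CpG hairpin DNA probe; 0% = median of test compound wells and 100% = reference inhibitor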
ABHD5-PLIN5 inh – inhibitors of human ABHD5-perilipin-5 interaction; Split G. princeps luciferase complementation, luminescence, 4 h; AID 602281; Q00G26+Q8WTS1; inhibition, % at 4 µM; 360,000 compounds, 0.78% hits;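 active = inhibition above the mean inhibition across every tested compound plus 3 SD, cut at about 22% in these data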;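 also: 0% = DMSO only wells and the 100% control is not disclosed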
RBBP9 inh – inhibitors of human serine hydrolase RBBP9; O75884; recombinant RBBP9, FP-Rh probe fluorescence polarization; inhibition, % at 7.94 µM; 220,000 compounds, 0.2% hits;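 active = inhibition above the campaign mean of all tested compounds plus 3 SD, cut at about 14% in these data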;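 also: plate controls were DMSO wells with RBBP9 for no effect and wells lacking RBBP9 protein for full effect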
Target sequence (O75884 whole entry, looked up): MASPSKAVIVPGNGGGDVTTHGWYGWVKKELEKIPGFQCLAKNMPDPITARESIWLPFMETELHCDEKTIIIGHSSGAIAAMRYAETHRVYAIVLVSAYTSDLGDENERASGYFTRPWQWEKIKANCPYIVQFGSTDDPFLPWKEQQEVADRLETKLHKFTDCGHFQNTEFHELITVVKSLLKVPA
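Assay system: recombinant human RBBP9; Reagent: Serine-hydrolase probe FP-Rh, 375 nM pre-mixing; Doses: 7.94 µM single dose, 0.794% DMSO; Incubation: 30 min then 45 min, 25 °C; Detection: fluorescence polarization (mP), excitation 525 nm, emission 598 nm; Evaluation: percent inhibition from mP, scaled between DMSO and no-protein wells.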
PRMT1 FP inh – PRMT1 (human) inhibition, primary screen. Q99873. recombinant PRMT1, activity-based probe fluorescence polarization. inhibition, % at 2.79 µM. 370,000 compounds, 1.3% hits;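 active = inhibition above about 21% made by adding two undisclosed values, limit read from the data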
Target sequence (Q99873 whole entry, looked up): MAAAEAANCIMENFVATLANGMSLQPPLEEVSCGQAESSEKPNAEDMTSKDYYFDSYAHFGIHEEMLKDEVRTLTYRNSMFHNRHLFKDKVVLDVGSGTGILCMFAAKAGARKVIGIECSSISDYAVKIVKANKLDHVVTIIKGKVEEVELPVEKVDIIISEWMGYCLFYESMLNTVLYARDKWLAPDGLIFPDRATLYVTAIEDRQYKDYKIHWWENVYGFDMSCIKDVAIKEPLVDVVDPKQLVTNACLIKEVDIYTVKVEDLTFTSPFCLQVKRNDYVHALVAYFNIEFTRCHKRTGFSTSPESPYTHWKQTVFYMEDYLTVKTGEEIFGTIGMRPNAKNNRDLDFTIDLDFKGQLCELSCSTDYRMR
LEDGF integ inh – blocks HIV-1 LEDGF/p75-dependent DNA integration | 370,000 compounds, 0.64% hits | inhibition, % at 3.7 µM | AID 743269 | TR-FRET IN-LEDGF/p75 DNA integration, Eu/Cy5;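 active = inhibition above the screen-wide mean plus 3 SD, cut at about 13% in these data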;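 also: signal is the Cy5 over europium emission ratio at 671 and 618 nm; 0% = plate median of compound wells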
ABHD5 PLIN5 conf – confirmation of human ABHD5-PLIN5 interaction inhibitors | 2,200 compounds, 67% hits | inhibition, % at 4 µM | AID 651612 | shares compounds with ABHD5-PLIN5 inh | biochemical ABHD5-PLIN5 interaction, luminescence; in the data active = inhibition above about 23%;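 also: 0% = DMSO vehicle wells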
HNF4 split-luc – counter-screen for ABHD5-PLIN5 inhibitors: HNF4 split-luciferase; shares compounds with ABHD5-PLIN5 inh; HNF4 dimerization, luminescence, biochemical; inhibition, % at 4 µM; 2,200 compounds, 77% hits; AID 651674;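 active = mean inhibition across replicate wells exceeding the computed hit threshold, cut at about 13% in these data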;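 also: light from luciferase halves that rejoin when HNF4 fusion proteins dimerize; 0% = DMSO only wells and the 100% control is not given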
Starred values were filed as active, the others as inactive; x = no result given. This is a sample that favours compounds with a hit; in the whole collection about 3.1% have one here.

SMILES	MBD2 inh	UHRF1 MBD2 ctr	ABHD5-PLIN5 inh	RBBP9 inh	PRMT1 FP inh	LEDGF integ inh	ABHD5 PLIN5 conf	HNF4 split-luc
CN(C)C=Nc1ccc(Cn2cnc3nc4ccc(Cl)cc4cc3c2=O)cc1	-3	-2	x	x	-2	10	x	x
O=C1C(=Cc2ccccn2)CCc2ccccc21	1	2	25*	x	1	-6	60*	46*
O=C(Nc1ccc2ccccc2c1)C1CC2CCC1C2 (configuration not stated)	3	-1	x	x	-3	1	x	x
Oc1ccc(/C=N/N2CCN(C3c4ccccc4-c4ccccc43)CC2)cc1	6	2	-5	0	-2	0	x	x
Cc1ccc(-n2nc(-c3ccco3)cc2C(=O)O)c(C)c1	9	25*	31*	-8	20	5	23*	27*
CCOc1cc(N2CCOCC2)c(OCC)cc1NC(=O)COC(=O)c1ccccc1C	4	16	-3	-3	5	2	x	x
Cc1ccc(-c2c[n+](CC(=O)Nc3nc(-c4ccc(F)cc4)cs3)c3n2CCC3)cc1	2	2	25*	-8	0	-3	15	8
C#CCCC(=O)Nc1sc2c(c1-c1nc3ccccc3s1)CCN(C(C)C)C2	7	-24	x	x	16	-2	x	x
COc1cc(/C=C/C(=O)c2ccccc2O)cc(OC)c1OC	1	0	52*	-3	5	2	90*	84*
CCC(c1nc2ccccc2[nH]1)n1c(=O)c(-c2ccco2)nc2ccccc21 (configuration not stated)	1	-5	37*	x	17	4	59*	23*
CC(C)COc1ccc(-c2csc(N3CCC(C(N)=O)CC3)n2)cc1	1	-1	x	x	-2	1	x	x
O=C1/C(=C/C=C/c2ccccc2)Oc2c1ccc(O)c2CN1CCN(CCO)CC1	5	9	31*	-3	21*	7	18	18*
COc1cc(/C=C/c2cc(C(F)(F)F)[nH]c(=O)n2)cc(OC)c1OC	0	1	31*	1	2	0	47*	43*
O=C(Nc1ccccn1)C(=O)Nc1ccccn1	2	3	-3	0	0	3	x	x
Cc1ccc(C(=O)c2c(C)oc3c2C(=O)C(=O)c2ccccc2-3)cc1	x	x	51*	-12	x	x	84*	60*
Oc1ccc(Br)cc1C=Nc1ccc(Cl)cc1	-5	-3	-1	-9	1	3	x	x
NC(=O)C(C(=O)/C=C/c1ccc(Cl)cc1)=C1SCCS1	2	-2	34*	-3	-4	-4	56*	34*
CCOC(=O)c1cccc(NC(=O)CN(C)S(=O)(=O)c2ccc(Br)s2)c1	-1	1	x	x	3	-4	x	x
S=C(Nc1ccccc1Cl)N(Cc1ccccc1)Cc1cccnc1	-7	1	0	-5	-3	2	x	x
CC(=O)c1cc(-c2ccccc2)c(=O)n2c1CCC2	-4	-2	x	x	0	-1	x	x
COc1ccc(/C=C/C(=O)c2cc3cccc(OC)c3oc2=O)cc1	-2	-1	37*	-4	6	-1	64*	53*
O=C(/C=C\c1ccccc1OC(=O)c1ccccc1F)c1cc2ccccc2o1	1	6	70*	2	1	-5	100*	98*
Cc1ccc(OCc2nnc(SCC(=O)c3ccc4ccccc4c3)n2-c2ccc(Cl)cc2)cc1	-2	1	x	x	4	1	x	x
COC(=O)c1ccc(CC(=O)c2ccc(O)cc2O)o1	x	x	2	0	x	x	x	x
Cc1ccc(SC2=C(Sc3ccc(C)cc3)C(=O)c3ccccc3C2=O)cc1	-3	0	25*	6	18	-1	63*	12*
SMILES	MBD2 inh	UHRF1 MBD2 ctr	ABHD5-PLIN5 inh	RBBP9 inh	PRMT1 FP inh	LEDGF integ inh	ABHD5 PLIN5 conf	HNF4 split-luc
N#CC(C#N)=Cc1ccc(-c2ccc(S(=O)(=O)N=C(N)N)cc2)o1	10	16	28*	-5	-3	1	41*	35*
CC(C)(C)NC(=O)C(c1ccncc1)n1c(=O)c(-c2ccco2)nc2ccccc21 (configuration not stated)	-7	-8	48*	x	0	6	44*	14*
O=C1CSC(=Nc2ccc(O)cc2)N1c1ccc(O)cc1	4	1	4	-8	5	1	x	x
CSc1ccc(/C=N/NC(=O)CNc2cccc3ccccc23)cc1	-1	-6	-6	8	1	-6	x	x
CC(C)(C)NC(=O)C(c1ccnc2ccccc12)n1c(=O)c(-c2ccco2)nc2ccccc21 (configuration not stated)	-5	-3	58*	x	11	3	42*	7
CCOC(=O)[C@@]12CCC3=C1N(CCC3)C(=O)[C@H](CC(=O)NCCCN1CCCC1=O)C2	-3	-1	x	x	-3	-2	x	x
COc1ccc2ccccc2c1C=NNC(=O)c1cc(-c2ccc(C)c(C)c2)n[nH]1	-2	-3	x	x	-4	1	x	x
O=C(C[n+]1ccc2ccccc2c1)c1ccc2ccc3ccccc3c2c1	3	-27	28*	x	-3	1	10	4
CSc1ccc(CN(C)CC(=O)Nc2ccc(NC(C)=O)cc2)cc1	3	-2	102*	-8	0	4	6	4
CC(C)(C)c1ccc(C(=O)Nc2cc(Cl)ccc2C(=O)O)cc1	4	-2	x	x	-5	3	x	x
O=C(OC1CC2CC1[C@H]1CCCCN1C2=O)N1CCN(S(=O)(=O)c2ccccc2)CC1 (some centres not stated)	2	-3	1	x	-2	-3	x	x
O=C(CCCN1C(=O)S/C(=C/C=C/c2ccccc2)C1=O)Nc1ccc(C(=O)O)cc1	1	2	28*	x	-1	-1	17	12
CC(C)(C)c1cc(Cl)ccc1OCCn1ccnc1	6	0	-1	x	2	4	x	x
O=C(CN1C(=O)c2ccccc2C1=O)Nc1ccccc1	-3	-1	-1	x	-5	4	x	x
COC(=O)C1=C(C)N(C)C(=NCc2ccc3c(c2)OCO3)NC1c1ccc(Cl)cc1 (configuration not stated)	2	4	x	x	-2	1	x	x

From PubChem
